According to ChEMBL document CHEMBL1130047, “Synthesis, structure, and antiproliferative activity of selenophenfurin, an inosine 5'-monophosphate dehydrogenase inhibitor analogue of selenazofurin” (J Med Chem, 1997):

What was measured:
5637 = assay: Compound was tested for antiproliferative activity against 5637, human bladder carcinoma cell line; format: functional, cell-based
Outline: (§1)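 Exponentially growing solid-tumour-derived cells were seeded at 5 × 10⁴ cells/mL and left to adhere for 16 h before drug addition, across a range of concentrations. Growth was expressed as % of untreated controls, and IC50 (concentration reducing cell viability by 50%) was obtained by linear regression.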

CHO-K1 [1] = assay: Compound was tested for antiproliferative activity against CHO-K1, Chinese hamster ovary cells; format: functional, cell-based; conditions: Cricetulus griseus
Outline: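 Solid tumor-derived adherent cells seeded at 5 × 10⁴ cells/mL in exponential growth, allowed 16 h to attach before drug addition; viability by MTT method. Growth expressed as percent of untreated controls, IC50 obtained by linear regression.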

CCRF-SB [2] = assay: (§2) Compound was tested for antiproliferative activity against CCRF-SB, human acute B-lymphoblastic leukemia; format: functional, cell-based
Outline: (§3)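 Suspension leukemia/lymphoma cells in exponential growth resuspended at 1 × 10⁵ cells/mL in growth medium with various compound concentrations; viability read by MTT after 96 h at 37 °C. Growth given as percentage of untreated controls; IC50 (concentration reducing viability 50%) from linear regression.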

CCRF-CEM [3] = assay: (§4) Compound was tested for antiproliferative activity against CCRF-CEM, human acute T-lymphoblastic leukemia; format: functional, cell-based; outline: as §3
HT-29 = assay: Compound was tested for antiproliferative activity against HT29, human colon adenocarcinoma; format: functional, cell-based; outline: as §1
HeLa = assay: Compound was tested for antiproliferative activity against HeLa, human cervix carcinoma; format: functional, cell-based; outline: as §1
[4] = molecular target: T1, Inosine-5'-monophosphate dehydrogenase (IMPDH) (Homo sapiens) (UniProt P20839+P12268); assay: Compound was tested for its effect on IMPDH (Inosine 5`-monophosphate dehydrogenase) activity of K562 cells in culture.; format: functional, cell-based; conditions: scale: (nM of XMP formed) hr-1
T1 sequence (P20839 whole entry, looked up, other chains not shown): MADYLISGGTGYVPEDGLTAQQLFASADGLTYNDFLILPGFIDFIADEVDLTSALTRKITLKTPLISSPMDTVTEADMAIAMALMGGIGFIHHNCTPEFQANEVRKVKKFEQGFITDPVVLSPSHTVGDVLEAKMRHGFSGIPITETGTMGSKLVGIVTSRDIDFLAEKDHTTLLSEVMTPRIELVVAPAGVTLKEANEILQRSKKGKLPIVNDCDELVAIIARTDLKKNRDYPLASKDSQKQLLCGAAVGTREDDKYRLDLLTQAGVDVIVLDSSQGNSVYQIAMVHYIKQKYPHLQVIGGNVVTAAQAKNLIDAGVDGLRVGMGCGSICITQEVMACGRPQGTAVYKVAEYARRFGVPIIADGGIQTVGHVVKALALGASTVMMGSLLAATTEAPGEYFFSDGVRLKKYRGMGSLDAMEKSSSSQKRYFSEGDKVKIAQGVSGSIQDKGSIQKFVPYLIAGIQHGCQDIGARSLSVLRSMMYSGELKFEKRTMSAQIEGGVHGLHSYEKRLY

[5] = molecular target: T1, Inosine-5'-monophosphate dehydrogenase (IMPDH) (Homo sapiens); assay: Compound was tested for its inhibition against IMPDH from human myelogenous leukemia K562 cells in culture.; format: functional, cell-based; conditions: concentration not given here
K562 [6] = assay: Compound was tested for its influence on the GDP (guanosine diphosphate) ribonucleotide level in K562 cells; format: functional, Homo sapiens
Outline: (§5)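 K562 cells in culture (1 × 10⁷) were incubated with 10 µM agent or saline for 2 h at 37 °C, then washed with cold saline. Extraction used cold 10% trichloroacetic acid, followed by neutralisation with 0.5 M tri-n-octylamine in freon. Nucleotides were measured by HPLC on a strong anion-exchange (SAX) column, with levels in nmol/g and % of saline control.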

K562 [7] = assay: Compound was tested for its influence on the GMP (guanosine monophosphate) ribonucleotide level in K562 cells; format: functional, Homo sapiens; outline: as §5
K562 [8] = assay: Compound was tested for its influence on the GTP (guanosine triphosphate) ribonucleotide level in K562 cells; format: functional, Homo sapiens; outline: as §5
K562 [9] = assay: Compound was tested for its influence on the IMP (Inosine 5`-monophosphate) ribonucleotide level in K562 cells; format: functional, Homo sapiens
Outline: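 K562 cells (1 × 10⁷) given 10 µM agent or saline for 2 h at 37 °C, washed in cold saline, extracted with cold 10% trichloroacetic acid, neutralized with 0.5 M tri-n-octylamine in freon; IMP measured by strong anion-exchange HPLC, reported as percent of saline control (control in nmol/g).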

K562 [10] = assay: (§6) Compound was tested for antiproliferative activity against K562, human erythroid leukemia; format: functional, cell-based; outline: as §3
L1210 [11] = assay: (§7) Compound was tested for antiproliferative activity against L1210, murine lymphocytic leukemia; format: functional, cell-based; conditions: Mus musculus; outline: as §3
MOLT-4 [12] = assay: (§8) Compound was tested for antiproliferative activity against MOLT-4, human acute T-lymphoblastic leukemia; format: functional, cell-based; outline: as §3
Raji = assay: Compound was tested for antiproliferative activity against Raji, human Burkitt lymphoma; format: functional, cell-based
Outline: (§9)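 Exponentially growing cells were seeded at 1 × 10⁵ cells/mL in growth medium and exposed to various compound concentrations for 96 h at 37 °C. Viability was read by MTT. Growth at each concentration was taken as % of untreated controls, and IC50 (concentration reducing viability by 50%) was derived by linear regression.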

WIL2-NS = assay: Compound was tested for antiproliferative activity against Wil2-NS, human splenic lymphoblastoid cells; format: functional, cell-based; outline: as §9
ACHN = assay: Compound was tested for antiproliferative activity against ACHN, human renal adenocarcinoma; format: functional, cell-based; outline: as §1
CCRF-SB [13] = assay: as §2; format: functional, cell-based; outline: as §9; remark: listed apart in the source
[14] = molecular target: T1, Inosine-5'-monophosphate dehydrogenase (IMPDH) (Homo sapiens); assay: Compound was tested for its effect on IMPDH (Inosine 5`-monophosphate dehydrogenase) activity in K562 cells in culture.; format: functional, cell-based; conditions: scale: (nM of XMP formed) hr-1
[15] = molecular target: T1, Inosine-5'-monophosphate dehydrogenase (IMPDH) (Homo sapiens); assay: (§10) Compound was tested for its inhibition against IMPDH from human myelogenous leukemia in K562 cells; format: functional, cell-based; conditions: concentration not given here
K562 [16] = assay: as §6; format: functional, cell-based; outline: as §9; remark: listed apart in the source
CHO-K1 [17] = assay: Compound was tested for antiproliferative activity against CHO-K1, Chinese hamster ovary; format: functional, cell-based; conditions: Cricetulus griseus; outline: as §1
CCRF-CEM [18] = assay: as §4; format: functional, cell-based; outline: as §9; remark: listed apart in the source
[19] = molecular target: T1, Inosine-5'-monophosphate dehydrogenase (IMPDH) (Homo sapiens); assay: Compound was tested for its effect on IMPDH (Inosine 5`-monophosphate dehydrogenase) activity in K562 cells; format: functional, cell-based; conditions: scale: (nM of XMP formed) hr-1
Outline: (§11)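 Log-phase K562 cells (1 × 10⁶ cells/mL) were given 10 µM agent or saline for 2 h at 37 °C. They were then washed and lysed in Tris-HCl pH 7.4/NaCl/MgCl₂/0.5% NP-40/aprotinin, and the 13000g supernatant served as enzyme. The reaction ran 30 min at 37 °C, stopped by heating at 95 °C for 1 min. Radioactivity was trapped in KOH and counted by scintillation, giving nmol XMP/mg protein/h and % inhibition against saline.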

K562 [20] = assay: Compound was tested for its influence on the IMP (Inosine 5`-monophosphate) ribonucleotide level of K562 cells in culture; format: functional, Homo sapiens; outline: as §5
MOLT-4 [21] = assay: as §8; format: functional, cell-based; outline: as §9; remark: listed apart in the source
L1210 [22] = assay: as §7; format: functional, cell-based; conditions: Mus musculus; outline: as §9; remark: listed apart in the source
[23] = molecular target: T1, Inosine-5'-monophosphate dehydrogenase (IMPDH) (Homo sapiens); assay: as §10; format: functional, cell-based; conditions: concentration not given here; outline: as §11; remark: listed apart in the source

| Structure (SMILES) | IC50 5637 | IC50 (CHO-K1 [1]) | IC50 (CCRF-CEM [3]) | IC50 (HT-29) | IC50 (HeLa) | Control (K562 [6]) | Control (K562 [7]) | Control (K562 [8]) | Control (K562 [9]) | IC50 (L1210 [11]) | IC50 (MOLT-4 [12]) | IC50 (Raji) | IC50 (WIL2-NS) | IC50 (ACHN) | IC50 (CCRF-SB [13]) | IC50 (K562 [16]) | IC50 (CHO-K1 [17]) | IC50 (CCRF-CEM [18]) | IMPDH activity [19] | IC50 (MOLT-4 [21]) | also measured |
| --- | --- | --- | --- | --- | --- | --- | --- | --- | --- | --- | --- | --- | --- | --- | --- | --- | --- | --- | --- | --- | --- |
| NC(=O)c1csc([C@@H]2O[C@H](CO)[C@@H](O)[C@H]2O)n1 [TIAZOFURIN] | 24 µM | 6.4 µM | 10 µM | 100 µM | 100 µM | 89% | 0% | 55% | 1033% | 2.9 µM | 5.2 µM | 8.2 µM | 5.7 µM | > 100 µM |  |  |  |  |  |  | IC50 (CCRF-SB [2]): 7.5 µM; IMPDH activity [4]: 2.07; inhibition [5]: 59%; IC50 (K562 [10]): 2.5 µM |
| NC(=O)c1csc([C@@H]2O[C@H](CO)[C@@H](O)[C@H]2O)c1 | 17 µM | 55 µM | 3.5 µM | 40 µM | 90 µM | 66% | 0% | 60% | 703% | 1.7 µM | 2.9 µM | 8.7 µM | 5.8 µM | 79 µM | 6.4 µM | 2.3 µM |  |  |  |  | IMPDH activity [14]: 2.62; inhibition [15]: 52% |
| NC(=O)c1c[se]c([C@@H]2O[C@H](CO)[C@@H](O)[C@H]2O)n1 | 2.3 µM |  |  | 7.7 µM | 7.9 µM | 59% | 0% | 50% |  |  |  | 1.6 µM | 1.2 µM | 13.8 µM | 1.5 µM | 0.5 µM | 0.6 µM | 1.2 µM | 1.01 | 0.6 µM | Control (K562 [20]): 1043%; IC50 (L1210 [22]): 0.5 µM; inhibition [23]: 80% |
| NC(=O)c1c[se]c([C@@H]2O[C@H](CO)[C@@H](O)[C@H]2O)c1 | 1.2 µM |  |  | 3.5 µM | 6.4 µM | 61% | 0% | 42% | 1464% |  |  | 0.9 µM | 0.7 µM | 9.9 µM | 0.9 µM | 0.45 µM | 2.9 µM | 0.3 µM | 1.06 | 0.3 µM | IC50 (L1210 [22]): 0.3 µM; inhibition [23]: 76% |
